Active and inactive are the calls of the source. No cut-off for these calls is given here.
Columns and labels:
[1] = molecular target: T1, Dopamine receptor (Rattus norvegicus) (UniProt P25115+P19020+P30729+P18901+P61169); assay: Evaluation of Dopamine receptor activation in striatum of reserpinized rat; type: functional, tissue-based
[2] = molecular target: T1, Dopamine receptor (Rattus norvegicus); assay: Dopamine receptor activation in limbic system of reserpinized rat; Inactive at >45 uM/Kg.; type: tissue-based
[3] = molecular target: T1, Dopamine receptor (Rattus norvegicus); assay: Dopamine receptor activation in striatum of reserpinized rat; Inactive at >45 uM/Kg.; type: tissue-based
[4] = molecular target: T1, Dopamine receptor (Rattus norvegicus); assay: Evaluation for Dopamine receptor activation in limbic system of reserpinized rat; type: tissue-based
Rattus norvegicus [5] = assay: Motor activity in reserpinized rats when 100 umol/kg was administered subcutaneously; type: functional
Method in brief: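 Rats pretreated ip with reserpine (10 mg/kg) 6 h before testing; compound given sc in neck region, rats placed singly in photocell motility meters immediately after and motor activity recorded for 60 min, testing between 1 and 6 p.m.; saline controls; gross behaviour observed.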

Rattus norvegicus [6] = assay: Motor activity in reserpinized rats when 2 umol/kg was administered subcutaneously

| Structure (SMILES) | ED50 [2] | ED50 [3] | also measured |
| --- | --- | --- | --- |
| Oc1cccc(C2CCCN(C3CCCCC3)C2)c1 (centres undefined) |  |  | ED50 [1]: 45 µmol/kg |
| CCCN1CCCCC(c2cccc(O)c2)C1 (centres undefined) | inactive | inactive |  |
| CCCN1CCCC(c2ccccc2O)C1 (centres undefined) | inactive | inactive |  |
| CCCNCCc1cccc(O)c1 |  |  | ED50 [4]: 0.9 µmol/kg; ED50 [1]: 0.8 µmol/kg |
| Oc1cccc(C2CCCN(Cc3ccccc3)C2)c1 (centres undefined) |  |  | ED50 [1]: 24 µmol/kg |
| Br.CCCN1CCCC(c2ccc(O)c(O)c2)C1 (centres undefined) |  |  | Motor activity (Rattus norvegicus [5]): 522 |
| CCCN1CCCC(c2cccc(C)c2)C1 (centres undefined) | inactive | inactive |  |
| Br.CCCN1CCCC(c2cccc(O)c2)C1 (centres undefined) |  |  | Motor activity (Rattus norvegicus [5]): 55 |
| Oc1cccc(C2=CN3CCC2CC3)c1 | inactive | inactive |  |
| CN1CCCC(c2cccc(O)c2)C1 (centres undefined) |  |  | ED50 [1]: 2.5 µmol/kg |
| Oc1cccc(C2CCNC2)c1 (centres undefined) | inactive | inactive |  |
| Oc1cccc(-c2cccnc2)c1 | inactive | inactive |  |
| CCCN1CCCC(c2cccc(C(N)=O)c2)C1 (centres undefined) | inactive | inactive |  |
| CCCN1CCCC(c2cccc(C#N)c2)C1 (centres undefined) | inactive | inactive |  |
| CCCN1CCCC(c2cccc(CO)c2)C1 (centres undefined) | inactive | inactive |  |
| CCCCCN1CCCC(c2cccc(O)c2)C1 (centres undefined) |  |  | ED50 [1]: 0.9 µmol/kg |
| CCCN1CCCC(c2ccc(O)cc2)C1 (centres undefined) | inactive | inactive |  |
| CCCN1CCCC(c2cccc(C(=O)OC)c2)C1 (centres undefined) | inactive | inactive |  |
| CCCN1CCCC(c2ccccc2)C1 (centres undefined) | inactive | inactive |  |
| CC(C)N1CCC(c2cccc(O)c2)C1 (centres undefined) | inactive | inactive |  |
| CCCN1CCC(c2cccc(O)c2)C1 (centres undefined) |  |  | ED50 [4]: 45 µmol/kg; ED50 [1]: 45 µmol/kg |
| CN1CCc2cccc3c2[C@H]1Cc1ccc(O)c(O)c1-3 [APOMORPHINE] |  |  | Motor activity (Rattus norvegicus [6]): 624 |
| Oc1cccc(C2CN3CCC2CC3)c1 (centres undefined) | inactive | inactive |  |
| CCCN1CCCC(c2cccc(N)c2)C1 (centres undefined) | inactive | inactive |  |
| CC(C)(C)CN1CCCC(c2cccc(O)c2)C1 (centres undefined) |  |  | ED50 [1]: > 2.8 µmol/kg |
| CCCN1CCCC(c2cccc(OC)c2)C1 (centres undefined) | inactive | inactive |  |
